{"source": "ChEMBL document CHEMBL4513216", "about": "“Probing the Open Global Health Chemical Diversity Library for Multistage-Active Starting Points for Next-Generation Antimalarials” (ACS Infect Dis, 2020)", "assay": "Toxicity liver stage against HepG2, at 10uM", "type": "cell-based", "set-up": "test concentration 10 uM, cell line HepG2-A16-CD81EGFP", "details": "human, HepG2-A16-CD81EGFP cells; read-out: INHIBITION", "outline": "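Uninfected HepG2-A16-CD81EGFP cells, 3 × 10^3 per well, 1536-well, plated on prespotted compound at 10 μM final, parasite-free screening media added to match infected plates; puromycin 10 μM positive, DMSO 0.5% negative; run in parallel with 48 h PbLuc assay at 37 °C, 5% CO2; viability by CellTiter-Glo luminescence, normalized to controls.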"}
{"compound": "O=C(NCCc1cccc(O)c1)NC1CCN(c2ccccc2)C1=O", "note": "(stereo unspecified)", "values": [{"measurement": "cytotoxicity at 10 µM", "value": 5.68, "unit": "%"}]}
{"compound": "COc1ccnc(N2CCN(C(=O)CCc3nccs3)CC2)n1", "values": [{"measurement": "cytotoxicity at 10 µM", "value": -8.97, "unit": "%"}]}
{"compound": "Cc1noc(C)c1CNC(=O)N1CCC(CO)CC1", "values": [{"measurement": "cytotoxicity at 10 µM", "value": -8.08, "unit": "%"}]}
{"compound": "O=C(c1ccc(Br)o1)N1CCCC(n2cncn2)C1", "note": "(stereo unspecified)", "values": [{"measurement": "cytotoxicity at 10 µM", "value": -3.22, "unit": "%"}]}
{"compound": "NC(=O)CSCCC(=O)N1CCCC1c1ccsc1", "note": "(stereo unspecified)", "values": [{"measurement": "cytotoxicity at 10 µM", "value": -13.6, "unit": "%"}]}
{"compound": "Cc1nccn1-c1cc(CNC(=O)c2ccccn2)ccn1", "values": [{"measurement": "cytotoxicity at 10 µM", "value": -11.5, "unit": "%"}]}
{"compound": "CCCN(CC)C(=O)c1cc2c(c3ccccc3n2C)n1C(=O)N(C)C", "values": [{"measurement": "cytotoxicity at 10 µM", "value": -4.89, "unit": "%"}]}
{"compound": "CN1CC2(CCN(C(=O)c3cccc(-n4cccn4)c3)CC2)OC1=O", "values": [{"measurement": "cytotoxicity at 10 µM", "value": 4.5, "unit": "%"}]}
{"compound": "COc1ccccc1CN(Cc1cccnc1)Cc1c[nH]c(C)n1", "values": [{"measurement": "cytotoxicity at 10 µM", "value": 6.43, "unit": "%"}]}
{"compound": "CCN(CCN1CCCCCC1)C(=O)c1cnc(-c2cccnc2)nc1", "values": [{"measurement": "cytotoxicity at 10 µM", "value": 11.4, "unit": "%"}]}
{"compound": "N#Cc1cccc(NC2CC(=O)N(CCc3ccc(F)cc3)C2)n1", "note": "(stereo unspecified)", "values": [{"measurement": "cytotoxicity at 10 µM", "value": -118, "unit": "%"}]}
{"compound": "CC1CCCCN1CCN(C)C(=O)c1cc(CN2CCC(O)CC2)on1", "note": "(stereo unspecified)", "values": [{"measurement": "cytotoxicity at 10 µM", "value": 1.14, "unit": "%"}]}
{"compound": "COc1ccccc1CN(Cc1cccc(C)c1)C(=O)[C@@H](N)CC(=O)O", "values": [{"measurement": "cytotoxicity at 10 µM", "value": -47.7, "unit": "%"}]}
{"compound": "COCC(=O)N1CCCN(c2ncnc3c2CCNCC3)CC1", "values": [{"measurement": "cytotoxicity at 10 µM", "value": 8.93, "unit": "%"}]}
{"compound": "CC(C)CN1CC2(CCN(C(=O)C3CSC(C)(C)C(=O)N3)CC2)CC1=O", "note": "(stereo unspecified)", "values": [{"measurement": "cytotoxicity at 10 µM", "value": 4.79, "unit": "%"}]}
{"compound": "O=C(COc1ccc(F)cc1F)N1CCOCC(O)(CN2CCCC2)C1", "note": "(stereo unspecified)", "values": [{"measurement": "cytotoxicity at 10 µM", "value": 0.678, "unit": "%"}]}
{"compound": "CC(c1ccon1)N(C)C(=O)C1CCN(CC(N)=O)CC1", "note": "(stereo unspecified)", "values": [{"measurement": "cytotoxicity at 10 µM", "value": -4.83, "unit": "%"}]}
{"compound": "CC(C)N1CCC(CN2CCn3nc(CNC(=O)N(C)C)cc3C2)CC1", "values": [{"measurement": "cytotoxicity at 10 µM", "value": 1.09, "unit": "%"}]}
{"compound": "CN(C)Cc1nnc(C(=O)N(C)Cc2ccc(F)cc2)o1", "values": [{"measurement": "cytotoxicity at 10 µM", "value": 0.624, "unit": "%"}]}
{"compound": "Cc1cccc(OCC2CCCN(C(=O)CN(C)C3CCNCC3)C2)c1", "note": "(stereo unspecified)", "values": [{"measurement": "cytotoxicity at 10 µM", "value": -8.4, "unit": "%"}]}
{"compound": "CC(C)CN(C)Cc1c[nH]nc1-c1ccc(F)cc1F", "values": [{"measurement": "cytotoxicity at 10 µM", "value": 2.38, "unit": "%"}]}
{"compound": "COCCC1(CO)CCCN(C(=O)c2cc(C#N)c(=O)[nH]c2C)C1", "note": "(stereo unspecified)", "values": [{"measurement": "cytotoxicity at 10 µM", "value": -37.7, "unit": "%"}]}
{"compound": "CCOc1ccc(C(=O)CCC(=O)N(C)Cc2noc(C)n2)cc1C", "values": [{"measurement": "cytotoxicity at 10 µM", "value": -4.34, "unit": "%"}]}
{"compound": "O=C(NCc1cc2n(n1)CCCN(Cc1ccc(CO)o1)C2)C1CCC1", "values": [{"measurement": "cytotoxicity at 10 µM", "value": 5.46, "unit": "%"}]}
{"compound": "O=C(Nc1ccc2ncsc2c1)N1CCCN([C@H]2COC[C@@H]2O)CC1", "values": [{"measurement": "cytotoxicity at 10 µM", "value": -53.6, "unit": "%"}]}
{"compound": "COc1ncc(C(=O)N2CCC3(CC2)C(=O)Nc2ccccc23)cn1", "values": [{"measurement": "cytotoxicity at 10 µM", "value": -140, "unit": "%"}]}
{"compound": "Cn1nc(C(=O)N2CCCCC2c2nc3cc(F)ccc3[nH]2)ccc1=O", "note": "(stereo unspecified)", "values": [{"measurement": "cytotoxicity at 10 µM", "value": -18.2, "unit": "%"}]}
{"compound": "CSc1ccc(S(=O)(=O)N2CCCCC2CCNC(C)=O)cc1", "note": "(stereo unspecified)", "values": [{"measurement": "cytotoxicity at 10 µM", "value": -9.61, "unit": "%"}]}
{"compound": "Cc1cc2c(cc1C(=O)N1CC[C@H](CO)[C@@H](O)C1)OCCO2", "values": [{"measurement": "cytotoxicity at 10 µM", "value": -10.8, "unit": "%"}]}
{"compound": "O=C(Cc1ccc2c(c1)OCO2)N1CCCN(c2ccccc2)CC1", "values": [{"measurement": "cytotoxicity at 10 µM", "value": -2.84, "unit": "%"}]}
{"compound": "O=C(c1cccc(S(=O)(=O)NCCCc2ncc[nH]2)c1)N1CCOCC1", "values": [{"measurement": "cytotoxicity at 10 µM", "value": -11.4, "unit": "%"}]}
{"compound": "Cc1nn(C)c(C)c1C1CCCN1Cc1nc(-c2ccccn2)no1", "note": "(stereo unspecified)", "values": [{"measurement": "cytotoxicity at 10 µM", "value": -5.29, "unit": "%"}]}
{"compound": "Cc1ccc(CC(=O)N(CC2CN(C)CCO2)c2nccs2)cn1", "note": "(stereo unspecified)", "values": [{"measurement": "cytotoxicity at 10 µM", "value": -9.89, "unit": "%"}]}
{"compound": "Cc1csc(N2CCN(CC(=O)Nc3cccnc3)CC2C)n1", "note": "(stereo unspecified)", "values": [{"measurement": "cytotoxicity at 10 µM", "value": 14.1, "unit": "%"}]}
{"compound": "COc1ccc(Cl)cc1NCc1cc(C)on1", "values": [{"measurement": "cytotoxicity at 10 µM", "value": -7.13, "unit": "%"}]}
{"compound": "CCc1ocnc1C(=O)N1CCCC(n2nc(C)nc2C)C1", "note": "(stereo unspecified)", "values": [{"measurement": "cytotoxicity at 10 µM", "value": -11.5, "unit": "%"}]}
{"compound": "Cc1cc(C2CCCN(CCCS(C)(=O)=O)C2)n[nH]1", "note": "(stereo unspecified)", "values": [{"measurement": "cytotoxicity at 10 µM", "value": -13.2, "unit": "%"}]}
{"compound": "Cc1cc(C2CCCN(CCNS(=O)(=O)c3ccccc3)C2)n[nH]1", "note": "(stereo unspecified)", "values": [{"measurement": "cytotoxicity at 10 µM", "value": -28.5, "unit": "%"}]}
{"compound": "Fc1cccc(-c2nc(CN3CCCC(Cn4cncn4)C3)co2)c1", "note": "(stereo unspecified)", "values": [{"measurement": "cytotoxicity at 10 µM", "value": -12.5, "unit": "%"}]}
{"compound": "CCOc1ncccc1NC(=O)C1CCS(=O)(=O)C1", "note": "(stereo unspecified)", "values": [{"measurement": "cytotoxicity at 10 µM", "value": -16.7, "unit": "%"}]}
{"compound": "CC(NC(=O)NCCCn1cncn1)c1ccccc1F", "note": "(stereo unspecified)", "values": [{"measurement": "cytotoxicity at 10 µM", "value": -13.3, "unit": "%"}]}
{"compound": "Cc1cccc(-c2nc(C)nn2CC(=O)NCC(C)C)c1", "values": [{"measurement": "cytotoxicity at 10 µM", "value": -27.9, "unit": "%"}]}
{"compound": "CCc1csc(C2CCCN(C(=O)c3cc(Cl)c[nH]3)C2)n1", "note": "(stereo unspecified)", "values": [{"measurement": "cytotoxicity at 10 µM", "value": -9.83, "unit": "%"}]}
{"compound": "Cc1cnn(CC2CN(CC(=O)N(C)c3nccs3)CCO2)c1", "note": "(stereo unspecified)", "values": [{"measurement": "cytotoxicity at 10 µM", "value": 0.385, "unit": "%"}]}
{"compound": "Cc1cc(C(=O)N2CCc3nnc(N)cc3C2)c(C)n1-c1cccnc1", "values": [{"measurement": "cytotoxicity at 10 µM", "value": -1.25, "unit": "%"}]}
{"compound": "COC(=O)C(c1cc(F)ccc1F)N(C)C(=O)c1ccnc(C)n1", "note": "(stereo unspecified)", "values": [{"measurement": "cytotoxicity at 10 µM", "value": -0.337, "unit": "%"}]}
{"compound": "O=C(CCc1nccs1)N1CCN(c2ccc(Br)cn2)CC1", "values": [{"measurement": "cytotoxicity at 10 µM", "value": -2.65, "unit": "%"}]}
{"compound": "CCNC(=O)N1CCCC(c2noc(CC)n2)C1", "note": "(stereo unspecified)", "values": [{"measurement": "cytotoxicity at 10 µM", "value": -2.45, "unit": "%"}]}
{"compound": "CCn1cc(CN2CCCN(C(=O)C3=NN(C)C(=O)CC3)CC2)cn1", "values": [{"measurement": "cytotoxicity at 10 µM", "value": 3.54, "unit": "%"}]}
{"compound": "COc1cccc(Nc2nc(C3CCCNC3)c3sc(C)c(C)n23)c1", "note": "(stereo unspecified)", "values": [{"measurement": "cytotoxicity at 10 µM", "value": -4.93, "unit": "%"}]}
{"compound": "Cc1nc(C)c(C(=O)N2Cc3ccccc3OCC2CN(C)C)o1", "note": "(stereo unspecified)", "values": [{"measurement": "cytotoxicity at 10 µM", "value": 2.2, "unit": "%"}]}
{"compound": "COCC1Cn2nnc(-c3cnn(C)c3)c2CN1Cc1ccco1", "note": "(stereo unspecified)", "values": [{"measurement": "cytotoxicity at 10 µM", "value": -9.44, "unit": "%"}]}
{"compound": "COCC1Cn2nnc(-c3cnn(C)c3)c2CN1Cc1ccc(C)s1", "note": "(stereo unspecified)", "values": [{"measurement": "cytotoxicity at 10 µM", "value": -10.5, "unit": "%"}]}
{"compound": "O=C(C1CC1)N1Cc2[nH]nc(COCc3cccnc3)c2C1", "values": [{"measurement": "cytotoxicity at 10 µM", "value": 0.997, "unit": "%"}]}
{"compound": "CN(C)CCN1CCCC12CCN(C(=O)c1cccnc1)CC2", "values": [{"measurement": "cytotoxicity at 10 µM", "value": 4.68, "unit": "%"}]}
{"compound": "CN1CCN(Cc2cn3c(n2)CN(C(=O)N2CCOCC2)CC3)CC1", "values": [{"measurement": "cytotoxicity at 10 µM", "value": -18.3, "unit": "%"}]}
